The source of these data is ChEMBL document CHEMBL4480400, “Development of an N-Acyl Amino Acid That Selectively Inhibits the Glycine Transporter 2 To Produce Analgesia in a Rat Model of Chronic Pain” (J Med Chem, 2019).

The source made the active and inactive calls.

The nature of series [1]: Toxicity in Sprague-Dawley rat model of neuropathic pain assessed as incidence of localized pain rat 30 mg/kg, ip administered as single dose measured up to 15 mins post injection. Type of series: organism-based. The following applies: in vivo, 0.25 h.
The target of series [2] is Cannabinoid receptor 2 (Homo sapiens) (UniProt P34972). Description: Antagonist activity at human CB2 receptor.
Chain of Cannabinoid receptor 2 (Homo sapiens) (P34972 whole entry): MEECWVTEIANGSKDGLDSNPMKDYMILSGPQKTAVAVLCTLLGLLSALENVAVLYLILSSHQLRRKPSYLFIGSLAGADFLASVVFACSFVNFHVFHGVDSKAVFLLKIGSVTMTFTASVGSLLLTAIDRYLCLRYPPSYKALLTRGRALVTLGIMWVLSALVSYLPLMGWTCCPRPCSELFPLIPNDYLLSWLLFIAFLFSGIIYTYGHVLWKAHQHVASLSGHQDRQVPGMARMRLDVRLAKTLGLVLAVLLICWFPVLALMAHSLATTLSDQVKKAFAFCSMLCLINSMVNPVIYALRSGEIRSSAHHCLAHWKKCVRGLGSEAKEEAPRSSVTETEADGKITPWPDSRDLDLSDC
Series [3] has as its target Mu-type opioid receptor (Mus musculus) (UniProt P42866). Kind of series: Antagonist activity at MOR in mouse AtT-20 cells assessed as inhibition of agonist-induced IGIRK currents at 1 uM in presence of -60 mV holding potential measured every 2 secs by patch clamp assay. Type of series: cell-based. (In patch-clamp work, channel activity is measured electrically.)
Series [4] is described as follows: Ratio of drug uptake in Sprague-Dawley rat brain to plasma at 27.5 mg/kg, ip after 1 hr by UPLC analysis. Type of series: ADME, organism-based. The note with it: read-out: BPR. Summed up:
(§1)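 Male Sprague-Dawley rats (250–306 g) got one ip dose of a suspension (10% v/v DMSO, 1% solutol HS-15 in 50 mM PBS, pH 7.4). Terminal cardiac-puncture heparinised plasma and whole brain were sampled over 24 h, n=3 rats per time point. Samples were extracted by protein precipitation and read by UPLC-MS/MS in positive ESI MRM with a diazepam internal standard. Parameters are non-compartmental; the time-averaged B/P comes from AUC0-24h.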

A short description of series [5]: Degradation half life in human plasma at 1000 ng/ml by LC-MS/MS analysis. The class given is ADME, cell-free. The method, boiled down:
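Pooled human plasma (3 donors) or pooled male Sprague-Dawley rat plasma, thawed at 37°C. Spiked to a nominal 1000 ng/mL final (0.2% DMSO, 0.4% acetonitrile final) and incubated at 37°C. Aliquots were snap-frozen at time points over 4 h (n=3 per time point). Quantified by LC-MS against a same-species blank-plasma calibration with a leucine enkephalin internal standard.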

In series [6] the target is Sodium channel protein type 1 subunit alpha (Homo sapiens) (UniProt P35498). Description: Inhibition of human NaV1.1 expressed in HEK293 cells at 1 uM. Type of series: cell-based.
Series [7] can be described thus: AUC (0 to 24 hrs) in Sprague-Dawley rat brain at 27.5 mg/kg, ip by UPLC analysis. Type of series: ADME, organism-based. The arrangement: time < 24 hr, dose 27.5 mg/kg, route intraperitoneal. The following applies: in vivo. The method, boiled down:
as §1

The target in series [8] is T1, Sodium- and chloride-dependent glycine transporter 1 (Homo sapiens, UniProt P48067).
T1 sequence (P48067 whole entry): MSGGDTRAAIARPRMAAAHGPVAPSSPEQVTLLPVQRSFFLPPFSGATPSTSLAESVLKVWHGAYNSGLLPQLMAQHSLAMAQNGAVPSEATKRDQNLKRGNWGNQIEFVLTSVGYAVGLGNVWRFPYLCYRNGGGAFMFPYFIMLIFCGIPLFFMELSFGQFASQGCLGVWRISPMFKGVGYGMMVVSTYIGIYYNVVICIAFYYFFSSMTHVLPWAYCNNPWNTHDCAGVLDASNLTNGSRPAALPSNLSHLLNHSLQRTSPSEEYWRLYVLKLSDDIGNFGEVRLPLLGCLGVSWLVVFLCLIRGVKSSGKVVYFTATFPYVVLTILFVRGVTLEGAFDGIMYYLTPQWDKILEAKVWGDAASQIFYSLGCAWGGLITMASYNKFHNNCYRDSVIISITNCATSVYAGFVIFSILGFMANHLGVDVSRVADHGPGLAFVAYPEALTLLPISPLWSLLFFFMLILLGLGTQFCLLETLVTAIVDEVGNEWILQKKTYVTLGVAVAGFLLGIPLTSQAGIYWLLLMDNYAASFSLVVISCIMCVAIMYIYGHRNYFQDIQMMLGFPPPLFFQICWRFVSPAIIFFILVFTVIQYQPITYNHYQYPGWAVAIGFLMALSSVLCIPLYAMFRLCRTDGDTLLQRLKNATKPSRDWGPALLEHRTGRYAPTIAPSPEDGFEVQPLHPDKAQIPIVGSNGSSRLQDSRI
Kind of series: Inhibition of recombinant human GlyT1b expressed in Xenopus laevis oocytes assessed as reduction in channel current by two-electrode voltage clamp electrophysiology. The class given is cell-based.

Series [9] has as its target Cannabinoid receptor 1 (Homo sapiens) (UniProt P21554). Description: Antagonist activity at human CB1 receptor.
The next series concerns Rattus norvegicus. Kind of series: Analgesic activity in Sprague-Dawley rat model of neuropathic pain assessed as reduction in allodynia at 30 mg/kg, ip administered as single dose measured after 90 mins post injection. The class given is functional, organism-based. The method, boiled down:
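Male Sprague-Dawley rats were tested 14 days after nerve-constriction surgery. Mechanical paw withdrawal threshold was measured with von Frey filaments (0.4–15.1 g) by the up-down method, bounded at 0.2 and 15 g. Rats got a single ip injection with vehicle of 1% DMSO, 10% Solutol HS15 in 0.9% saline. Testing ran at 15–360 min post-injection with Bonferroni comparisons against vehicle.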

The nature of series [10]: AUC (0 to 24 hrs) in Sprague-Dawley rat plasma at 27.5 mg/kg, ip by UPLC analysis. The class given is ADME, organism-based. The arrangement: dose 27.5 mg/kg, time < 24 hr, route intraperitoneal. The note with it: in vivo. The method, boiled down:
as §1

Chain of Cannabinoid receptor 1 (Homo sapiens) (P21554 whole entry): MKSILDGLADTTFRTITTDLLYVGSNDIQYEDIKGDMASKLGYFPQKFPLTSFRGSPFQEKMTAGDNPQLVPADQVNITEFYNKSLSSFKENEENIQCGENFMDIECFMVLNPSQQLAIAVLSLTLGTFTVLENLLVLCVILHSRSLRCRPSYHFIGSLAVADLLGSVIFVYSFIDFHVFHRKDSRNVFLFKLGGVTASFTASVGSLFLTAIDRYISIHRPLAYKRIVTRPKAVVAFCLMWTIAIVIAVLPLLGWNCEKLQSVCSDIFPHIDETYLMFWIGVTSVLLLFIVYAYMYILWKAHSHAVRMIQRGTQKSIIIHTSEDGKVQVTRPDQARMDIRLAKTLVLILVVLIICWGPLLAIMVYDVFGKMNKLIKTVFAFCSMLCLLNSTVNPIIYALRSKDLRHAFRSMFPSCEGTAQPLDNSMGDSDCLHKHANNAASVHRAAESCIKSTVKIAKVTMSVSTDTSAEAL
Chain of Mu-type opioid receptor (Mus musculus) (P42866 whole entry): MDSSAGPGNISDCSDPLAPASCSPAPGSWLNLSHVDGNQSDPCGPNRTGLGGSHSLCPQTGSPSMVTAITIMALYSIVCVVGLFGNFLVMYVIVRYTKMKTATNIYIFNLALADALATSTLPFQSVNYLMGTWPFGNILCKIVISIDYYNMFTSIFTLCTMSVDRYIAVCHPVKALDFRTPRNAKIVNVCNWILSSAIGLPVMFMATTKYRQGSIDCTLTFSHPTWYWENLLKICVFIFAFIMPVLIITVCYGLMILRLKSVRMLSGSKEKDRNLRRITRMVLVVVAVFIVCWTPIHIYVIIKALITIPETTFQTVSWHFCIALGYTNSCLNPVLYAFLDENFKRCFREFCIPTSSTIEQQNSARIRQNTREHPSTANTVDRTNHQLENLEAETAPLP

As for `CCCCCCCC/C=C\CCCCCCCC(=O)N[C@H](CCCCN)C(=O)O.Cl`, the Activity result in series [1] was “Toxic”. Also, the inhibition entry in series [2], in series [3], in series [6] and in [9] was “inactive” in each case. Also, the Kp at 1 h in series [4] was found to be 0.08. Moreover, the t1/2 in series [5] is > 17.03 h. Moreover, the AUC in [7] was 38479 ng·h/g; in [10], 122.473 µg·h/mL. Besides, the IC50 in series [8] is > 3 µM. Moreover, the outcome in the series with Rattus norvegicus was Active.

The IC50 is the concentration that inhibits the measured activity by half.
